# ChEMBL document CHEMBL4196102, “Yeast Chemogenomic Profiling Reveals Iron Chelation To Be the Principle Cell Inhibitory Mode of Action of Gossypol” (J Med Chem, 2018)
# Calls of active or inactive are those of the source. The rule behind the calls is not given here.
# What was measured:
# Format in all cases: functional, organism-based
# Saccharomyces cerevisiae [1] = experiment: Growth inhibition of Saccharomyces cerevisiae harboring FET3 deletion mutant at 400 uM measured for 11 hrs by HOP assay
# Method in brief: (§1)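 Pooled homozygous (HOP) or heterozygous (HIP) deletion collections were profiled at 400 µM in two independent experiments, with strain sensitivity read from barcode abundance. Hits were retested as individual log-phase strains in YPD with serial compound dilutions, start OD600 0.01 and 2% DMSO. OD600 was read at 11 h and fitted by logistic regression against HO/YDL227C as wild-type reference.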
# Saccharomyces cerevisiae [2] = experiment: Growth inhibition of Saccharomyces cerevisiae harboring GEF1 deletion mutant at 400 uM measured for 11 hrs by HOP assay; method in brief: as §1
# Saccharomyces cerevisiae [3] = experiment: Growth inhibition of wild type Saccharomyces cerevisiae BY4743 at 100 uM measured for 15 hrs in presence of Fe2+
# Saccharomyces cerevisiae [4] = experiment: Growth inhibition of Saccharomyces cerevisiae harboring FTR1 deletion mutant at 400 uM measured for 11 hrs by HOP assay; method in brief: as §1
# Saccharomyces cerevisiae [5] = experiment: Growth inhibition of Saccharomyces cerevisiae harboring CCC2 deletion mutant at 400 uM measured for 11 hrs by HOP assay; method in brief: as §1
# Saccharomyces cerevisiae [6] = experiment: Growth inhibition of wild type Saccharomyces cerevisiae BY4743 at 500 uM measured for 15 hrs in presence of Fe2+
# Saccharomyces cerevisiae [7] = experiment: Growth inhibition of Saccharomyces cerevisiae harboring GRX6 deletion mutant at 400 uM measured for 11 hrs by HOP assay; method in brief: as §1
# Saccharomyces cerevisiae [8] = experiment: Growth inhibition of Saccharomyces cerevisiae harboring PIB2 deletion mutant at 400 uM measured for 11 hrs by HIP assay; method in brief: as §1
Structure (SMILES),growth inhibition (GI) (Saccharomyces cerevisiae [1]),growth inhibition (GI) (Saccharomyces cerevisiae [2]),growth inhibition (GI) (Saccharomyces cerevisiae [3]),growth inhibition (GI) (Saccharomyces cerevisiae [4]),growth inhibition (GI) (Saccharomyces cerevisiae [5]),growth inhibition (GI) (Saccharomyces cerevisiae [6]),growth inhibition (GI) (Saccharomyces cerevisiae [7]),growth inhibition (GI) (Saccharomyces cerevisiae [8])
O=C(O)c1ccc(-n2nc(-c3ccccc3O)nc2-c2ccccc2O)cc1,Active,inactive,inactive,,,,,
Cc1cc2c(C(C)C)c(O)c(O)c(C=O)c2c(O)c1-c1c(C)cc2c(C(C)C)c(O)c(O)c(C=O)c2c1O,Active,Active,,Active,Active,inactive,Active,inactive
